Screening data from PubChem BioAssay.
Shown are actives, neighbours in structure and some others; about 2.5% of the full set was active somewhere.
PAX8 reporter = lowers PAX8-driven luciferase in RMG-I cells; 360,000 tested, 1.2% active; RMG-I TPO-luciferase reporter, SteadyGlo, 24 h; inhibition, % at 12.6 µM; AID 652154;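 active = mean replicate inhibition at least 60% with every replicate also reaching 60%; inconclusive = only one of the two criteria is met; inactive = mean below 60% and not all replicates reaching 60%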;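 also: luciferase light reporting Pax8 driven TPO promoter activity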
AF4-AF9 inh = inhibitors of human MLL-AF4/AF9 interaction. inhibition, % at 10 µM. AlphaScreen, biotin-AF4 peptide binding to FLAG-AF9. 350,000 tested, 0.47% active. P42568;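 active = every replicate reaching a set inhibition limit, whatever the replicate mean, cut at about 25% in these data; inconclusive = mean inhibition reaches that limit but some replicates miss it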
Target sequence (P42568 whole entry, looked up): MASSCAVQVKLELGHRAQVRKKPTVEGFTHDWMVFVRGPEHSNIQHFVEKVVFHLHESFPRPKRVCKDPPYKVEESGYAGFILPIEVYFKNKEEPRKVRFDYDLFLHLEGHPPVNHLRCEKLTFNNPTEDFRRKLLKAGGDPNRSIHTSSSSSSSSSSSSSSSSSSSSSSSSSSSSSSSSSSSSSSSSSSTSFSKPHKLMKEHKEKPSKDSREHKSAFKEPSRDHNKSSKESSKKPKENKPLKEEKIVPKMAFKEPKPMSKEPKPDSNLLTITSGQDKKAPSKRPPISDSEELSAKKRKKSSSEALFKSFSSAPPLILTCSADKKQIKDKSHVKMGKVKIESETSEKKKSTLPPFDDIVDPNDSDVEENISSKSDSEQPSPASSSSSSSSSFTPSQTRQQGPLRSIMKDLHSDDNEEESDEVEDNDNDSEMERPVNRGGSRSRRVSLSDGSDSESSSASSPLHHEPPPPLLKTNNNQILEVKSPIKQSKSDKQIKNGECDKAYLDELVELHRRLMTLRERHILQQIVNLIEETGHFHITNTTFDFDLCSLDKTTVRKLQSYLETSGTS
N-glyco inh = blocks N-linked glycosylation in D54 reporter cells; D54 ERlucT glycosylation luciferase reporter, 24 h; percent of 100 nM tunicamycin response; reporter increase, % at 12.5 µM; 360,000 tested, 0.23% active; AID 588692;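 active = mean luciferase reporter signal, scaled so untreated is 0 and the glycosylation-blocking control 100, at or above a set limit in every replicate; inconclusive = mean reaches the limit but not every replicate does; inactive = mean below the limit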;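 also: luciferase carries N-glycosylation sites so blocking glycosylation raises the light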
Env fusion inh = HIV envelope-mediated fusion inhibition. 360,000 tested, 1.1% active. HeLa-JRFL Env/CEM21 cell fusion, luciferase. inhibition, % at 12.3 µM;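 active = mean replicate inhibition score of at least 50 and every replicate individually at or above 50; inconclusive = only one of the two criteria met; inactive = mean below 50 and not all replicates reaching 50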
FN deposition inh = fibronectin deposition inhibition | AH1F fibroblasts, Alexa488-fibronectin deposition fluorescence, overnight | inhibition, % at 12.6 µM | 350,000 tested, 0.086% active;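 active = mean inhibition across replicates of 30% or more, regardless of how many single replicates reach that level; inconclusive = mean under 30% yet at least half of replicates reach 30%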
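Material: AH1F fibroblast monolayer depositing Alexa488-labelled fibronectin into matrix / Amount: 10000 AH1F cells per well / Signal: fluorescence 485/525 nm / Medium: DMEM, 2% serum / Compound: single dose, pinned / Incubation: 1 h cell adhesion before compound, then overnight fibronectin incubation / Reagent: Alexa488-FN, 24 nM final / Read-out: inhibition of fibronectin deposition signal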
EWS-Fli inh = EWS/Fli transcriptional activity inhibition; 350,000 tested, 0.67% active; A673 NR0B1-luciferase reporter, viability-normalised; inhibition, % at 12.6 µM;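 active = mean inhibition of at least 50% after viability correction, with every replicate also passing that limit; inconclusive = mean reaches 50% but only one of two replicates passes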;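 also: firefly luciferase signal divided by Alamar Blue viability fluorescence both relative to DMSO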
Hits are given with their value; i = inactive; ? = inconclusive; nt = no result given.

SMILES	PAX8 reporter	AF4-AF9 inh	N-glyco inh	Env fusion inh	FN deposition inh	EWS-Fli inh
COc1ccc(-c2cc(-c3ccccc3)[n+](C)c(-c3ccccc3)c2)cc1	87	i	i	i	i	i
CNC(=O)Oc1ccc(-c2cn3cc(C)ccc3n2)cc1	i	i	i	nt	i	70
CC(=O)c1ccc2c(c1)C1C(Cl)C(Sc3ccccc3[N+](=O)[O-])CC1C(c1ccccc1[N+](=O)[O-])N2 (stereo unspecified)	63	nt	i	i	i	nt
CNC(=O)Oc1cccc(-c2cn3cc(Cl)ccc3n2)c1	i	nt	i	i	nt	nt
Cc1ccc(-c2cc(-c3ccc(C)cc3)[n+](-c3ccc(C(=O)O)cc3)c(-c3ccc(C)cc3)c2)cc1	i	i	i	?	i	i
Brc1ccc(-[n+]2c(-c3ccccc3)cc(-c3ccccc3)cc2-c2ccccc2)cc1	98	i	i	i	i	i
O=C(c1ccccc1)C(CN1CCCC1)c1ccccc1 (stereo unspecified)	100	nt	i	i	i	nt
CC=Cc1ccc2n(c1=O)C[C@H]1[C@H](CO)[C@@H](C(=O)OC)[C@@H]2N1C(=O)CC1CC1 (mixture of isomers)	i	i	nt	nt	nt	i
COc1ccc2c(c1OC)CN1CCc3cc4c(cc3[C@H]1C2)OCO4	nt	nt	i	nt	nt	nt
Cc1ccc(-c2cc(-c3ccccc3)cc(-c3ccccc3)[n+]2-c2ccc(C(=O)O)cc2)cc1	i	i	i	i	i	i
C/C=C/c1ccc([C@H]2[C@@H](CO)N3CCCCN(C(=O)Cc4ccncc4)C[C@@H]23)cc1	i	i	nt	nt	nt	i
CN(C)C(=O)O/N=C(\N)COc1ccc(C(C)(C)C)cc1	i	i	i	i	i	57
COc1ccc2[nH]c(C)c(CCNCc3cn(C)c4ccccc34)c2c1	i	51	i	nt	i	i
CCCOC(=O)c1ccc(-[n+]2c(-c3ccccc3)cc(-c3ccccc3)cc2-c2ccccc2)cc1	88	i	i	i	i	74
CC(=O)c1ccc2c(c1)C1C(Cl)C(Sc3ccccc3[N+](=O)[O-])CC1C(c1ccccc1)N2 (stereo unspecified)	i	nt	nt	i	i	nt
C[n+]1c(-c2ccccc2)cc(CCCCc2cc(-c3ccccc3)[n+](C)c(-c3ccccc3)c2)cc1-c1ccccc1	96	i	i	i	i	i
CN1CCN(c2ccc(S(C)(=O)=O)cc2[N+](=O)[O-])CC1	i	i	i	i	i	i
COc1ccc(-[n+]2c(-c3ccccc3)cc(-c3ccc(C)cc3)cc2-c2ccccc2)cc1	106	i	?	i	i	i
COc1ccc(NC2Oc3cc4c(cc3C(c3cc(OC)c(OC)c(OC)c3)C2C)OCO4)cc1 (stereo unspecified)	i	i	i	i	i	54
CCOC(=O)C(O)(c1ccc(N(C)C(=O)COc2ccccc2)cc1)C(F)(F)F (stereo unspecified)	i	nt	i	i	i	nt
O=C(O)[C@@H]1[C@@H](CO)[C@@H]2Cn3c(ccc(-c4cccc(F)c4)c3=O)[C@H]1N2CCc1ccccc1	i	i	nt	nt	nt	i
N#Cc1cccc(-c2ccc([C@H]3[C@H]4CN(C(=O)Cc5cccnc5)CCCCN4[C@H]3CO)cc2)c1	i	i	nt	nt	nt	i
O=C(Cc1ccccn1)N1CCCCN2[C@H](C1)[C@@H](c1ccc(-c3ccccc3F)cc1)[C@@H]2CO	i	i	nt	nt	nt	i
O=C(O)[C@H]1[C@H](CO)[C@H]2Cn3c(ccc(-c4ccc(F)cc4)c3=O)[C@@H]1N2CC1CCCC1	i	i	nt	i	i	i
CN1CCN(c2ccc([N+](=O)[O-])c3no[n+]([O-])c23)CC1	88	i	i	i	i	i
O=C(O)c1ccc(-[n+]2c(-c3ccccc3)cc(-c3ccccc3)cc2-c2ccccc2)cc1	i	i	i	i	i	i
O=C(O)[C@@H]1[C@@H](CO)[C@@H]2Cn3c(ccc(-c4ccccc4)c3=O)[C@H]1N2C(=O)C1CCCCC1	i	i	nt	nt	nt	i
COc1ccc(CC2C(=O)NC(C)C(=O)N(C)C3C(=O)N(C)C(Cc4ccc(O)c(c4)Oc4ccc(cc4)C3O)C(=O)NC(C)C(=O)NC(C)C(=O)N2C)cc1 (stereo unspecified)	110	i	i	70	i	i
O=[N+]([O-])c1ccc(N(CCO)CCO)c2c1no[n+]2[O-]	109	i	i	i	i	i
